ChEMBL document CHEMBL1153852, “Steroidal lactones as inhibitors of 17beta-hydroxysteroid dehydrogenase type 5: chemical synthesis, enzyme inhibitory activity, and assessment of estrogenic and androgenic activities” (Eur J Med Chem, 2009)
Calls of active or inactive are those of the source. The calls are words filed in the database; no cut-off is given here.

Experiments:
ZR-75-1 [1] = test: Estrogenic activity in human ZR-75-1 cells expressing estrogen receptor assessed as estrogen-induced cell proliferation at 1 uM after 9 days relative to estrogen; type: functional
Outline: (§1)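 ZR-75-1 cells are resuspended in phenol red-free RPMI 1640 with 5% dextran-charcoal-treated FBS and seeded at 10,000 cells/well. After 3 days of adhesion, lactones from ethanol stocks are added alone or with E2 (0.1 nM). Cells grow 9 days at 37 °C in 5% CO2, with medium changed every 2–3 days. DNA is measured by DABA fluorescence; E2-induced growth is set to 100%.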

ZR-75-1 [2] = test: Estrogenic activity in human ZR-75-1 cells expressing estrogen receptor assessed as estrogen-induced cell proliferation at 0.03 uM after 9 days relative to estrogen; type: functional, cell-based; outline: as §1
ZR-75-1 [3] = test: Antiestrogenic activity in human ZR-75-1 cells expressing estrogen receptor assessed as inhibition of estrogen-induced cell proliferation at 0.1 nM after 9 days relative to estrogen; type: functional, cell-based
[4] = biological target: T1, 17-beta-hydroxysteroid dehydrogenase type 3 (Homo sapiens) (UniProt P37058); test: Inhibition of human 17beta-HSD3 expressed in HEK293 cells assessed as enzyme-mediated transformation of [14C]-4-androstene-3,17-dione in to [14C]-testosterone at 0.1 uM; type: cell-based
T1 sequence (whole entry): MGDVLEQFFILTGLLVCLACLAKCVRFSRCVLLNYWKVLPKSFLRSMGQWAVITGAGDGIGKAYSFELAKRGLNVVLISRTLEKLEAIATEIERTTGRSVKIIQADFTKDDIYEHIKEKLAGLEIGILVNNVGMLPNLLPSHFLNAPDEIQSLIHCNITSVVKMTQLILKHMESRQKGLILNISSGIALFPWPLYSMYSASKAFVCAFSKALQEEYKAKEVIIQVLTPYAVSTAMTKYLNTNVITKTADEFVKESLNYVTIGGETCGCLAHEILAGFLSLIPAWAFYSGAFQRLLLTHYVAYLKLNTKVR

[5] = biological target: T2, Aldo-keto reductase family 1 member C3 (Homo sapiens) (UniProt P42330); test: Inhibition of human 17beta-HSD5 expressed in HEK293 cells assessed as enzyme-mediated transformation of [14C]-4-androstene-3,17-dione in to [14C]-testosterone at 0.3 uM after 18 hrs; type: cell-based
T2 sequence (whole entry): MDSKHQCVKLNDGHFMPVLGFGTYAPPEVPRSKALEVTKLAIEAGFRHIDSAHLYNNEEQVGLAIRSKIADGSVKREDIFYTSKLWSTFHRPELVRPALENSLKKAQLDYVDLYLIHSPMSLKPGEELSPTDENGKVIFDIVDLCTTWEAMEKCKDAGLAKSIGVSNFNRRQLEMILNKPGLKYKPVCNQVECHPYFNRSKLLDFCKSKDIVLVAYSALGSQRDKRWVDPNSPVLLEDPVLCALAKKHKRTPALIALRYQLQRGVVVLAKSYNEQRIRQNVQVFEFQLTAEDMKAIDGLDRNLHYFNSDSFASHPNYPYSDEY
Outline: (§2)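 Intact HEK-293 cells stably over-expressing human 17β-HSD5, in freshly changed culture medium. [14C]-4-androstene-3,17-dione is added at 100 nM with inhibitor from an ethanolic solution; controls get ethanol only. After 18 h the conversion to [14C]-T is measured.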

[6] = biological target: T2, Aldo-keto reductase family 1 member C3 (Homo sapiens); test: Inhibition of human 17beta-HSD5 expressed in HEK293 cells assessed as enzyme-mediated transformation of [14C]-4-androstene-3,17-dione in to [14C]-testosterone at 3 uM after 18 hrs; type: cell-based; outline: as §2
[7] = biological target: T1, 17-beta-hydroxysteroid dehydrogenase type 3 (Homo sapiens); test: Inhibition of human 17beta-HSD3 expressed in HEK293 cells assessed as enzyme-mediated transformation of [14C]-4-androstene-3,17-dione in to [14C]-testosterone at 1 uM; type: cell-based
[8] = biological target: T3, 17-beta-hydroxysteroid dehydrogenase type 1 (Homo sapiens) (UniProt P14061); test: Inhibition of human 17beta-HSD1 expressed in HEK293 cells assessed as enzyme-mediated transformation of [14C]-E1 in to [14C]-E2 at 1 uM; type: cell-based
T3 sequence (whole entry): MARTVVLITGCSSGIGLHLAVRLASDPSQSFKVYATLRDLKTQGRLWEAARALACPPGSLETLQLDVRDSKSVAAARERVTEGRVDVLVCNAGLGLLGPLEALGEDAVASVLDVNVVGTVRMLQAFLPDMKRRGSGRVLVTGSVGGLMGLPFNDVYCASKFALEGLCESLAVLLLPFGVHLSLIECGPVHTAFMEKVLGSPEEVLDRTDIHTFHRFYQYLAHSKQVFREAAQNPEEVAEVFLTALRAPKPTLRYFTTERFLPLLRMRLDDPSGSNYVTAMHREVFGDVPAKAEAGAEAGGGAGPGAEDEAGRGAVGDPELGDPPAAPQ

[9] = biological target: T4, Aldo-keto reductase family 1 member C3 (Homo sapiens, UniProt P42330); test: Inhibition of human 17beta-HSD5 expressed in HEK293 cells assessed as enzyme-mediated transformation of [14C]-4-androstene-3,17-dione in to [14C]-testosterone after 18 hrs; type: cell-based
T4 sequence (P42330 whole entry): T2 sequence (whole entry)
Outline: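 Intact HEK-293 cells stably over-expressing human 17β-HSD5, in fresh culture medium. [14C]-4-androstene-3,17-dione 0.1 μM with inhibitor added in ethanol (ethanol alone as control), 18 h.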

[10] = biological target: T3, 17-beta-hydroxysteroid dehydrogenase type 1 (Homo sapiens); test: Inhibition of human 17beta-HSD1 expressed in HEK293 cells assessed as enzyme-mediated transformation of [14C]-E1 in to [14C]-E2 at 0.1 uM; type: cell-based
Mus musculus [11] = organism: Mus musculus; test: Androgenic activity in mouse SC115 cells expressing androgen receptor assessed as DHT-induced cell proliferation at 0.1 uM after 10 days relative to DHT; type: functional, cell-based
Outline: (§3)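 SC115 Shionogi clone selected for DHT sensitivity, in MEM with 2% dextran-charcoal-treated FCS, seeded at 20,000 cells/well. After 24 h the medium is renewed and lactones added at 0.1 and 1, without DHT. Final ethanol is 0.01%. Cells are grown 10 days at 37 °C in 5% CO2, with medium changed every 3–4 days. DNA is measured by DABA fluorescence; DHT-stimulated growth is set to 100%.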

[12] = Antiandrogenic activity in mouse SC115 cells expressing androgen receptor assessed as inhibition of DHT-induced cell proliferation at 1 uM after 10 days relative to DHT; type: functional; settings: 240 h
Outline: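 SC115 Shionogi clone chosen for high DHT sensitivity; plated at 20,000 cells/well in MEM with 2% dextran-coated charcoal-treated FCS. After 24 h, medium changed and compound (0.1 or 1 μM) added with 0.3 nM DHT; ethanol 0.01% final. 10 days at 37 °C, medium changed every 3–4 days. Growth read as DNA content (DABA fluorescence); DHT-stimulated growth set to 100%; triplicates, mean ± SEM.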

Mus musculus [13] = organism: Mus musculus; test: Androgenic activity in mouse SC115 cells expressing androgen receptor assessed as DHT-induced cell proliferation at 1 uM after 10 days relative to DHT; type: functional, cell-based; outline: as §3

SMILES: CCCCN(C)C(=O)CCCCCCCCCC[C@@H]1Cc2cc(O)ccc2[C@H]2CC[C@]3(C)[C@@H](O)[C@H](Cl)C[C@H]3[C@H]12
- Activity (ZR-75-1 [1]): inactive
- Activity (ZR-75-1 [2]): inactive
- Activity (ZR-75-1 [3]): Active

SMILES: CC1CC[C@@]2(CC[C@H]3[C@@H]4CCc5ccccc5[C@H]4CC[C@@]32C)OC1=O (stereo partly drawn)
- inhibition [4]: 25%
- inhibition [5]: 91%
- inhibition [6]: 94%
- inhibition [7]: 64%
- inhibition [8]: 21%
- IC50 [9]: 6.1 nM
- inhibition [10]: 21%

SMILES: CC(C)(O)C(=O)Nc1ccc([N+](=O)[O-])c(C(F)(F)F)c1 [HYDROXYFLUTAMIDE]
- Activity (Mus musculus [11]): inactive
- inhibition at 1 µM [12]: 94%
- Activity (Mus musculus [13]): inactive
